The source of these data is ChEMBL document CHEMBL5329163, “N-Acylsulfonamide: a valuable moiety to design new sulfa drug analogues” (RSC Med Chem, 2023).

≈ marks a conversion by molar mass, not a printed value. Calls of active or inactive are those of the source.

The test system of series [1] is Escherichia coli. Nature of the series: Antibacterial activity against Escherichia coli ATCC 8739 assessed as inhibition of bacterial growth incubated for 24 hrs by resazurin dye based broth microdilution method. It counts as functional. Summed up:
(§1)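 CLSI broth microdilution in cation-adjusted Mueller Hinton broth, pH 7.4 (±0.2). Compounds dissolved in DMSO at 25.6 mg mL⁻¹ (stock), diluted to 1–256 µg mL⁻¹. Inoculum 5 × 10⁵ CFU mL⁻¹ final; 24 h at 37 °C, static. Resazurin 0.015% then added, 2–4 h more; wells staying blue read as above MIC. Sulfacetamide reference.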
Background: Alamar Blue is a resazurin reagent that responds to reducing activity.

In series [2] the test system is Pseudomonas aeruginosa. Nature of the series: Antibacterial activity against Pseudomonas aeruginosa ATCC 27853 assessed as inhibition of bacterial growth incubated for 24 hrs by resazurin dye based broth microdilution method. It counts as functional. An outline of the steps:
as §1

For series [3], the system named is Bacillus subtilis. Nature of the series: Antibacterial activity against Bacillus subtilis ATCC 6051 assessed as inhibition of bacterial growth incubated for 24 hrs by resazurin dye based broth microdilution method. It counts as functional. Summed up:
as §1

Series [4] concerns Staphylococcus aureus. In words: Antibacterial activity against Staphylococcus aureus CIP 107093 assessed as inhibition of bacterial growth incubated for 24 hrs by resazurin dye based broth microdilution method. It counts as functional. Summed up:
as §1

Series [5] concerns Escherichia coli. Nature of the series: Antibiofilm activity against Escherichia coli ATCC 8739 assessed as inhibition of biofilm formation at 0.5 times of MIC by crystal violet staining based analysis relative to control. It counts as functional. An outline of the steps: (§2)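 Overnight cultures inoculated into fresh LB with compound at ½ MIC and grown 24 h at 37 °C, static. Growth read at 580 nm. Medium discarded, wells rinsed with distilled water, stained with 0.1% crystal violet, dye solubilized in 30% acetic acid, OD 595 nm; uninoculated-control staining subtracted. At least three independent replicates, mean ± SEM; one-way ANOVA with Dunnett test.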

For series [6], the system named is Pseudomonas aeruginosa. In words: Antibiofilm activity against Pseudomonas aeruginosa ATCC 27853 assessed as inhibition of biofilm formation at 0.5 times of MIC by crystal violet staining based analysis relative to control. It counts as functional. An outline of the steps:
as §2

The subject of a further series is HaCaT. Nature of the series: Cytotoxicity against human HaCaT cells incubated for 24 hrs by CyQuant LDH assay. It counts as toxicity, cell-based. Summed up: (§3)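 HaCaT (10% FCS) or Caco-2 (20% FCS) grown in DMEM with 1% penicillin–streptomycin, 37 °C, 5% CO₂. Seeded in 24-well plates, grown 72 h, rinsed with PBS, then exposed 24 h to compounds at MIC and ½ MIC in fresh DMEM. LDH release measured. Untreated and damaged-cell controls; two independent assays, at least 2 replicates, mean ± SEM.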

The test system of another series is Caco-2. Nature of the series: Cytotoxicity against human Caco-2 cells incubated for 24 hrs by CyQuant LDH assay. It counts as toxicity, cell-based. To be noted: caco-2, 24 h. An outline of the steps: as §3
The test system of series [7] is Escherichia coli. Nature of the series: Antibacterial activity against Escherichia coli ATCC 8739 assessed as inhibition of bacterial growth at 1 to 256 ug/ml incubated for 24 hrs by resazurin dye based broth microdilution method. The conditions noted are these: dose 1-256 µg/ml. It counts as functional, organism-based. Summed up: as §1
For series [8], the system named is Pseudomonas aeruginosa. In words: Antibacterial activity against Pseudomonas aeruginosa ATCC 27853 assessed as inhibition of bacterial growth at 1 to 256 ug/ml incubated for 24 hrs by resazurin dye based broth microdilution method. It counts as functional, organism-based. To be noted: dose 1-256 µg/ml. Summed up:
as §1

Series [9] has as its system Bacillus subtilis. In words: Antibacterial activity against Bacillus subtilis ATCC 6051 assessed as inhibition of bacterial growth at 1 to 256 ug/ml incubated for 24 hrs by resazurin dye based broth microdilution method. It counts as functional, organism-based. The conditions noted are these: dose 1-256 µg/ml. An outline of the steps: as §1
Series [10] relates to Staphylococcus aureus. Nature of the series: Antibacterial activity against Staphylococcus aureus CIP 107093 assessed as inhibition of bacterial growth at 1 to 256 ug/ml incubated for 24 hrs by resazurin dye based broth microdilution method. To be noted: dose 1-256 µg/ml. It counts as functional, organism-based. An outline of the steps: as §1

In general, MIC refers to the smallest concentration in the dilution series that meets the test's criterion for growth inhibition. `Nc1ccc(S(=O)(=O)NC(=O)c2ccc([N+](=O)[O-])cc2)cc1`: the MIC with Escherichia coli [1] was more than 256 µg/mL; in the series on Pseudomonas aeruginosa [2] it was more than 256 µg/mL; with Bacillus subtilis [3], 256 µg/mL (≈ 797 µM); in the series on Staphylococcus aureus [4], more than 256 µg/mL.
On to `COc1ccccc1C(=O)NS(=O)(=O)c1ccc(N)cc1`, for which the MIC was 256 µg/mL (≈ 836 µM) with Escherichia coli [1], more than 256 µg/mL with Pseudomonas aeruginosa [2], 64 µg/mL (≈ 209 µM) in the series with Bacillus subtilis [3] and 256 µg/mL (≈ 836 µM) in the series with Staphylococcus aureus [4]. Also, the result in the series on Escherichia coli [5] and in the series on Pseudomonas aeruginosa [6] was Active. The Activity entry with HaCaT and in the series on Caco-2 was “Non-Toxic” each time.
For the compound `CC(=O)Nc1ccc(S(=O)(=O)NC(=O)c2ccc(Cl)cc2Cl)cc1`, the outcome in the series on Escherichia coli [7], in the series on Pseudomonas aeruginosa [8], in the series on Bacillus subtilis [9] and in the series with Staphylococcus aureus [10] was inactive.
Regarding `Nc1ccc(S(=O)(=O)NC(=O)c2cc(F)c(F)c(F)c2)cc1`, the MIC with Escherichia coli [1], with Pseudomonas aeruginosa [2], in the series with Bacillus subtilis [3] and in the series with Staphylococcus aureus [4] was more than 256 µg/mL each time.
On to `CC(=O)NS(=O)(=O)c1ccc(N)cc1` [SULFACETAMIDE], for which the MIC in the series with Escherichia coli [1] was 32 µg/mL (≈ 149 µM); in the series on Pseudomonas aeruginosa [2] it was more than 256 µg/mL; in the series on Bacillus subtilis [3], 128 µg/mL (≈ 597 µM); in the series on Staphylococcus aureus [4], 256 µg/mL (≈ 1190 µM). The Activity entry in the series on HaCaT and in the series on Caco-2 was “Non-Toxic” throughout.
`COc1cc(C(=O)NS(=O)(=O)c2ccc(N)cc2)ccc1[N+](=O)[O-]`: the minimal inhibitory concentration (MIC) in the series with Escherichia coli [1], with Pseudomonas aeruginosa [2], in the series with Bacillus subtilis [3] and in the series with Staphylococcus aureus [4] was more than 256 µg/mL in each case.
Take `CC(=O)Nc1ccc(S(=O)(=O)NC(=O)c2ccccc2)cc1`: the outcome with Escherichia coli [7], in the series on Pseudomonas aeruginosa [8], in the series with Bacillus subtilis [9] and in the series with Staphylococcus aureus [10] was inactive.
Turning to `COc1cc(C(=O)NS(=O)(=O)c2ccc(NC(C)=O)cc2)ccc1[N+](=O)[O-]`, the outcome in the series on Escherichia coli [7], with Pseudomonas aeruginosa [8], in the series on Bacillus subtilis [9] and in the series on Staphylococcus aureus [10] was inactive.
Take `CC(=O)Nc1ccc(S(=O)(=O)NC(=O)c2cc(F)c(F)c(F)c2)cc1`: the outcome with Escherichia coli [7], in the series with Pseudomonas aeruginosa [8], in the series with Bacillus subtilis [9] and in the series with Staphylococcus aureus [10] was inactive.
In the case of `CC(=O)Nc1ccc(S(=O)(=O)NC(=O)c2ccc([N+](=O)[O-])cc2)cc1`, the outcome in the series on Escherichia coli [7], in the series with Pseudomonas aeruginosa [8], in the series with Bacillus subtilis [9] and in the series on Staphylococcus aureus [10] was inactive.
For the compound `Nc1ccc(S(=O)(=O)NC(=O)c2ccc(C(F)(F)F)cc2)cc1`, the MIC in the series with Escherichia coli [1], in the series on Pseudomonas aeruginosa [2], in the series with Bacillus subtilis [3] and in the series on Staphylococcus aureus [4] was more than 256 µg/mL throughout.
With `CC(=O)Nc1ccc(S(=O)(=O)NC(C)=O)cc1`, the result in the series on Escherichia coli [7], in the series on Pseudomonas aeruginosa [8], in the series on Bacillus subtilis [9] and with Staphylococcus aureus [10] was inactive.
With `Nc1ccc(S(=O)(=O)NC(=O)c2ccc(Cl)cc2Cl)cc1`, the MIC in the series on Escherichia coli [1], with Pseudomonas aeruginosa [2], in the series with Bacillus subtilis [3] and with Staphylococcus aureus [4] was more than 256 µg/mL each time.
On to `COc1cccc(C(=O)NS(=O)(=O)c2ccc(NC(C)=O)cc2)c1`, for which the result in the series with Escherichia coli [7], with Pseudomonas aeruginosa [8], in the series with Bacillus subtilis [9] and in the series on Staphylococcus aureus [10] was inactive.
On to `COc1cccc(C(=O)NS(=O)(=O)c2ccc(N)cc2)c1`, for which the MIC in the series on Escherichia coli [1] is 32 µg/mL (≈ 104 µM); in the series on Pseudomonas aeruginosa [2], more than 256 µg/mL; in the series on Bacillus subtilis [3] it was 256 µg/mL (≈ 836 µM); with Staphylococcus aureus [4], more than 256 µg/mL. Moreover, the “inhibition (INH)” value with Escherichia coli [5] stood at 42%; with Pseudomonas aeruginosa [6], 23%. Moreover, the Activity entry in the series on HaCaT and with Caco-2 was “Non-Toxic” throughout.
In the case of `COc1ccccc1C(=O)NS(=O)(=O)c1ccc(NC(C)=O)cc1`, the outcome in the series on Escherichia coli [7], in the series with Pseudomonas aeruginosa [8], in the series with Bacillus subtilis [9] and in the series with Staphylococcus aureus [10] was inactive.
Consider `Nc1ccc(S(=O)(=O)NC(=O)c2ccccc2)cc1` [SULFABENZAMIDE], for which the minimal inhibitory concentration (MIC) with Escherichia coli [1] was 32 µg/mL (≈ 116 µM); in the series on Pseudomonas aeruginosa [2] it was more than 256 µg/mL; with Bacillus subtilis [3], 128 µg/mL (≈ 463 µM); in the series with Staphylococcus aureus [4], more than 256 µg/mL. The “inhibition (INH)” value with Escherichia coli [5] was 30%; in the series on Pseudomonas aeruginosa [6], 14%. In addition, the Activity result in the series on HaCaT and in the series on Caco-2 was “Non-Toxic” throughout.
For `CC(=O)Nc1ccc(S(=O)(=O)NC(=O)c2ccc(C(F)(F)F)cc2)cc1`, the outcome in the series on Escherichia coli [7], in the series on Pseudomonas aeruginosa [8], in the series on Bacillus subtilis [9] and in the series with Staphylococcus aureus [10] was inactive.
